Reference: ChEMBL document CHEMBL2311298, “2H-chromene derivatives bearing thiazolidine-2,4-dione, rhodanine or hydantoin moieties as potential anticancer agents” (Eur J Med Chem, 2013)

What was measured:
[1] = system: K562; assay: Anticancer activity against human K562 cells assessed as cell viability after 72 hrs by MTT reduction assay; type: functional, cell-based; details: K562, 72 h
Outline: (§1)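 Cells grown in RPMI 1640 with 10% FBS, 100 units/ml penicillin-G and streptomycin, 37 °C, 5% CO2. A549, MCF-7 and NIH/3T3 grown as monolayers, K562 and MOLT-4 in suspension. Seeding densities (cells/ml): A549 40,000, K562 40,000, MCF-7 30,000, MOLT-4 40,000, NIH/3T3 50,000. Overnight at 37 °C, then 3-4 concentrations added.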

[2] = system: A549; assay: Anticancer activity against human A549 cells assessed as cell viability after 72 hrs by MTT reduction assay; type: functional, cell-based; details: A549, 72 h; outline: as §1
[3] = system: MCF7; assay: Anticancer activity against human MCF7 cells assessed as cell viability after 72 hrs by MTT reduction assay; type: functional, cell-based; details: MCF7, 72 h; outline: as §1
[4] = system: MOLT-4; assay: Anticancer activity against human MOLT4 cells assessed as cell viability at 50 uM after 72 hrs by trypan blue exclusion assay; type: functional; details: MOLT-4, 72 h, read-out: Activity
Outline: (§2)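 MOLT-4 cells in RPMI 1640 with 10% FBS, grown in suspension at 37 °C, 5% CO2. Cells exposed for 72 h as in the MTT assay, with each compound at a single concentration. Suspension mixed 1:1 with trypan blue. Clear (viable) and blue cells counted on a hemocytometer. Percent viable cells expressed relative to control wells.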

[5] = system: NIH3T3; assay: Anticancer activity against mouse NIH/3T3 cells assessed as cell viability after 72 hrs by MTT reduction assay; type: cell-based; details: NIH3T3, 72 h; outline: as §1
[6] = system: MOLT-4; assay: Anticancer activity against human MOLT4 cells assessed as cell viability after 72 hrs by MTT reduction assay; type: functional, cell-based; details: MOLT-4, 72 h; outline: as §1
[7] = system: MOLT-4; assay: Anticancer activity against human MOLT4 cells assessed as cell viability at 40 uM after 72 hrs by trypan blue exclusion assay; type: functional; details: MOLT-4, 72 h, read-out: Activity; outline: as §2
[8] = system: MOLT-4; assay: Anticancer activity against human MOLT4 cells assessed as cell viability at 75 uM after 72 hrs by trypan blue exclusion assay; type: functional; details: MOLT-4, 72 h, read-out: Activity; outline: as §2
[9] = system: MOLT-4; assay: Anticancer activity against human MOLT4 cells assessed as cell viability at 10 uM after 72 hrs by trypan blue exclusion assay; type: functional; details: MOLT-4, 72 h, read-out: Activity; outline: as §2
[10] = system: MOLT-4; assay: Anticancer activity against human MOLT4 cells assessed as cell viability at 100 uM after 72 hrs by trypan blue exclusion assay; type: functional; details: MOLT-4, 72 h, read-out: Activity; outline: as §2
[11] = system: MOLT-4; assay: Anticancer activity against human MOLT4 cells assessed as cell viability at 20 uM after 72 hrs by trypan blue exclusion assay; type: functional; details: MOLT-4, 72 h, read-out: Activity; outline: as §2
[12] = system: MOLT-4; assay: Anticancer activity against human MOLT4 cells assessed as cell viability at 65 uM after 72 hrs by trypan blue exclusion assay; type: functional; details: MOLT-4, 72 h, read-out: Activity; outline: as §2
[13] = system: MOLT-4; assay: Anticancer activity against human MOLT4 cells assessed as cell viability at 25 uM after 72 hrs by trypan blue exclusion assay; type: functional; details: MOLT-4, 72 h, read-out: Activity; outline: as §2

| IC50 [1] | IC50 [2] | IC50 [3] | IC50 [6] | SMILES | viability at 50 µM [4] | IC50 [5] | viability at 40 µM [7] | viability at 75 µM [8] | viability at 10 µM [9] | viability at 100 µM [10] | viability at 20 µM [11] | viability at 65 µM [12] | viability at 25 µM [13] |
| --- | --- | --- | --- | --- | --- | --- | --- | --- | --- | --- | --- | --- | --- |
| 55.3 µM | 73.1 µM | 68.7 µM | 52 µM | O=C1NC(=S)S/C1=C\C1=Cc2ccccc2OC1 | 49.3% | 72.4 µM |  |  |  |  |  |  |  |
| > 100 µM | > 100 µM | > 100 µM | > 100 µM | O=C(O)CN1C(=O)/C(=C/C2=Cc3ccccc3OC2)SC1=S |  |  |  |  |  |  |  |  |  |
| > 200 µM | > 200 µM | > 200 µM | > 200 µM | CCN1C(=O)S/C(=C\C2=Cc3ccccc3OC2)C1=O |  |  |  |  |  |  |  |  |  |
| 49.8 µM | 79.5 µM | 57.9 µM | 54.7 µM | O=C1NC(=O)/C(=C/C2=Cc3cc(Br)ccc3OC2)S1 | 52.7% | 56.5 µM |  |  |  |  |  |  |  |
| 33.7 µM | 51 µM | 40.4 µM | 38.2 µM | O=C1NC(=S)S/C1=C\C1=Cc2cc(Br)ccc2OC1 |  | 27.8 µM | 46.7% |  |  |  |  |  |  |
| 79.3 µM | 19.3 µM | 51 µM | 77.5 µM | O=C1NC(=O)/C(=C/C2=Cc3cc(Br)ccc3OC2)N1 |  | 35.9 µM |  | 60.1% |  |  |  |  |  |
| > 25 µM | > 25 µM | > 25 µM | > 25 µM | O=C(O)CN1C(=O)/C(=C/C2=Cc3cc(Br)ccc3OC2)SC1=S |  |  |  |  |  |  |  |  |  |
| 90.4 µM | > 200 µM | 89.1 µM | 13.2 µM | CCN1C(=O)S/C(=C\C2=Cc3cccc(OC)c3OC2)C1=O |  | 75 µM |  |  | 53.2% |  |  |  |  |
| > 200 µM | > 200 µM | > 200 µM | > 200 µM | COc1cccc2c1OCC(/C=C1\SC(=S)N(CC(=O)O)C1=O)=C2 |  |  |  |  |  |  |  |  |  |
| 96.5 µM | 89.4 µM | 149 µM | 72 µM | CN1C(=N)NC(=O)/C1=C/C1=Cc2ccccc2OC1 |  | 106 µM |  | 49.5% |  |  |  |  |  |
| > 100 µM | > 100 µM | > 100 µM | > 100 µM | CN1C(=O)S/C(=C\C2=Cc3ccccc3OC2)C1=O |  |  |  |  |  |  |  |  |  |
| 98.9 µM | 192 µM | 99.4 µM | 101 µM | O=C1NC(=O)/C(=C/C2=Cc3ccccc3OC2)S1 |  | > 200 µM |  |  |  | 53.4% |  |  |  |
| 55.7 µM | 29.7 µM | 8.1 µM | 21.3 µM | O=C1NC(=O)/C(=C/C2=Cc3ccccc3OC2)N1 |  | 180 µM |  |  |  |  | 53.3% |  |  |
| 77 µM | 65.5 µM | 67.6 µM | 64.5 µM | CC1Oc2ccc(Br)cc2C=C1/C=C1\SC(=O)NC1=O (racemic) |  | 56.2 µM |  |  |  |  |  | 53.3% |  |
| 31.6 µM | 47.5 µM | 19.9 µM | 20.5 µM | CC1Oc2ccc(Br)cc2C=C1/C=C1\SC(=S)NC1=O (racemic) |  | 28.7 µM |  |  |  |  | 53.1% |  |  |
| 51.8 µM | 121 µM | 84.8 µM | 56.6 µM | CC1Oc2ccc(Br)cc2C=C1/C=C1/C(=O)NC(=N)N1C (racemic) | 54.3% | 87.7 µM |  |  |  |  |  |  |  |
| 10.6 µM | 17.5 µM | 15.3 µM | 24.8 µM | CC1Oc2ccc(Br)cc2C=C1/C=C1\NC(=O)NC1=O (racemic) |  | 25.2 µM |  |  |  |  |  |  | 41.3% |
| > 50 µM | > 50 µM | > 50 µM | > 50 µM | CC1Oc2ccc(Br)cc2C=C1/C=C1\SC(=O)N(C)C1=O (racemic) |  |  |  |  |  |  |  |  |  |
| > 100 µM | > 100 µM | > 100 µM | > 100 µM | CCN1C(=O)S/C(=C\C2=Cc3cc(Br)ccc3OC2C)C1=O (racemic) |  |  |  |  |  |  |  |  |  |
| > 50 µM | > 50 µM | > 50 µM | > 50 µM | CC1Oc2ccc(Br)cc2C=C1/C=C1\SC(=S)N(CC(=O)O)C1=O (racemic) |  |  |  |  |  |  |  |  |  |
